Where two headings read alike, the source gives them in different places.
What was measured:
[1] = set-up: species or system female Sprague-Dawley rats; settings: female, Sprague-Dawley, rat, in vivo
[2] = 10 μg/kg (2.4 nmoles/kg) iv bolus dose; ref 10 (Jones et al.); cited from earlier work
[3] = Single-dose subcutaneous serum pharmacokinetics, analysis of individual animals; assay type: in vivo, female Sprague-Dawley rats
Method in brief: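 Three-month-old female rats (200–240 g), acclimated two weeks, n = 4, got one subcutaneous dose. Tail-vein blood was drawn at 0, 2, 5, 10, 20, 30, 60, 180 and 360 min, clotted at ambient temperature, spun 14,000 rpm 10 min refrigerated, and serum stored at −80°C. Immunoreactive hPTH(1-34) was measured by ELISA. Parameters came from individual animals; half-life was reported as geometric mean.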

For `CC[C@H](C)[C@H](NC(=O)[C@H](CCC(=O)O)NC(=O)[C@H](CO)NC(=O)[C@@H](NC(=O)[C@@H](N)CO)C(C)C)C(=O)N[C@@H](CCC(N)=O)C(=O)N[C@@H](CC(C)C)C(=O)N[C@@H](CCSC)C(=O)N[C@@H](Cc1cnc[nH]1)C(=O)N[C@@H](CC(N)=O)C(=O)N[C@@H](CC(C)C)C(=O)NCC(=O)N[C@@H](CCCCN)C(=O)N[C@@H](Cc1cnc[nH]1)C(=O)N[C@@H](CC(C)C)C(=O)N[C@@H](CC(N)=O)C(=O)N[C@@H](CO)C(=O)N[C@@H](CCSC)C(=O)N[C@@H](CCC(=O)O)C(=O)N[C@@H](CCCN=C(N)N)C(=O)N[C@H](C(=O)N[C@@H](CCC(=O)O)C(=O)N[C@@H](Cc1c[nH]c2ccccc12)C(=O)N[C@@H](CC(C)C)C(=O)N[C@@H](CCCN=C(N)N)C(=O)N[C@@H](CCCCN)C(=O)N[C@@H](CCCCN)C(=O)N[C@@H](CC(C)C)C(=O)N[C@@H](CCC(N)=O)C(=O)N[C@@H](CC(=O)O)C(=O)N[C@H](C(=O)N[C@@H](Cc1cnc[nH]1)C(=O)N[C@@H](CC(N)=O)C(=O)N[C@@H](Cc1ccccc1)C(=O)O)C(C)C)C(C)C` [PTH(1-34), teriparatide], the clearance [1] is listed as 83 mL/min/kg, the bioavailability ([1]; sc) is listed as 47% and the clearance [2] is listed as 98 mL/min/kg. For the same molecule, the half-life ([3]; female, Sprague-Dawley, rat, serum, sc, 19.4 nmoles/kg) was 59 min and the “Time by which serum concentrations returned to background levels” value ([3]; single sc dose 19.4 nmoles/kg) was ≤ 6 h.
